Source: ChEMBL document CHEMBL2331170, “Synthesis and biological evaluation of novel pyranochalcone derivatives as a new class of microtubule stabilizing agents” (Eur J Med Chem, 2013)
Activity calls are given as the source filed them. The rule behind the calls is not given here.

Assays:
[1] = tested on: A-375; experiment: Cytotoxicity against human A375 cells by MTT assay; assay type: functional, cell-based
In short: (§1)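 Log-phase cells were diluted to 40,000–50,000 cells/mL in medium with 10% FBS, 2 mM glutamine and antibiotics (37 °C, 5% CO₂). They were seeded in 96-well plates and treated with a range of doses. MTT was added for 4 h, the formazan was dissolved in DMSO, and absorbance was read at 590 nm.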

[2] = Cytotoxicity against human LO2 cells by MTT assay; assay type: cell-based; conditions: L02; in short: as §1
[3] = tested on: K562; experiment: Cytotoxicity against human K562 cells by MTT assay; assay type: functional, cell-based; in short: as §1
[4] = tested on: HepG2; experiment: Cytotoxicity against human HepG2 cells by MTT assay; assay type: functional, cell-based; in short: as §1
[5] = tested on: SK-OV-3; experiment: Cytotoxicity against human SKOV3 cells by MTT assay; assay type: functional, cell-based
[6] = tested on: HepG2; experiment: Cell cycle arrest in human HepG2 cells assessed as accumulation at G2/M phase at after 24 hrs by flow cytometry; assay type: functional, cell-based
[7] = tested on: HCT-15; experiment: Cytotoxicity against human HCT15 cells by MTT assay; assay type: functional, cell-based
[8] = Cytotoxicity against human H460 cells by MTT assay; assay type: functional, cell-based; conditions: NCI-H460
[9] = tested on: MCF7; experiment: Cytotoxicity against human MCF7 cells by MTT assay; assay type: functional, cell-based
[10] = Cytotoxicity against mouse C26 cells by MTT assay; assay type: functional, cell-based
[11] = tested on: HepG2; experiment: Effect on microtubule network in human HepG2 cells assessed as abnormal mitotic spindles at 1 uM after 24 hrs by propidium iodide-FITC-based staining method; assay type: cell-based
In short: (§2)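 HepG2 cells were treated with 1.0 μM for 24 h. They were washed in PBS, fixed in cold 4% PFA for 10 min and blocked for 1 h in 5% goat serum/0.3% Triton/PBS. Staining used monoclonal anti-α-tubulin overnight at 4 °C, then Alexa Fluor 488 anti-mouse IgG for 30 min at room temperature, with propidium iodide for DNA. Cells were imaged by fluorescence or confocal microscopy.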

[12] = tested on: HepG2; experiment: Induction of microtubule polymerization in human HepG2 cells at 1 uM after 24 hrs by propidium iodide-FITC-based staining method
[13] = tested on: HepG2; experiment: Cell cycle arrest in human HepG2 cells assessed as accumulation at G2/M phase at 1 uM after 24 hrs by flow cytometry (reference value: 17.07 %); assay type: functional
[14] = tested on: A2780; experiment: Cytotoxicity against taxol-resistant human A2780 cells by MTT assay; assay type: functional, cell-based
[15] = tested on: Bel-7402; experiment: Cytotoxicity against human Bel7402 cells by MTT assay; assay type: functional, cell-based
[16] = tested on: HepG2; experiment: Cell cycle arrest in human HepG2 cells assessed as accumulation at G2/M phase at 0.2 uM after 24 hrs by flow cytometry (reference value: 17.07 %); assay type: functional
[17] = Cytotoxicity against human MCF7/ADR cells by MTT assay; assay type: functional, cell-based; conditions: NCI/ADR-RES
[18] = tested on: HepG2; experiment: Effect on microtubule network in human HepG2 cells assessed as multiple tubulin bundles without chromosomes aligned at the metaphase plate with more dispersion of the chromosomes at 1 uM after 24 hrs by propidium iodide-FITC-based staining method; assay type: cell-based; in short: as §2
[19] = Ratio of taxol IC50 to compound IC50 for mouse C26 cells by MTT assay; assay type: functional
[20] = Cytotoxicity against human SPC-A1 cells by MTT assay; assay type: functional, cell-based; conditions: SPCA1
[21] = Cytotoxicity against human A2780S cells by MTT assay; assay type: functional, cell-based; conditions: A2780
[22] = tested on: SK-HEP1; experiment: Cytotoxicity against human SKHEP1 cells by MTT assay; assay type: functional, cell-based
[23] = Cytotoxicity against human ES2 cells by MTT assay; assay type: functional, cell-based; conditions: ES-2
[24] = tested on: DU-145; experiment: Cytotoxicity against human DU145 cells by MTT assay; assay type: functional, cell-based
[25] = tested on: PC-3; experiment: Cytotoxicity against human PC3 cells by MTT assay; assay type: functional, cell-based
[26] = tested on: HCT-8; experiment: Cytotoxicity against taxol-resistant human HCT8 cells by MTT assay; assay type: functional, cell-based
[27] = tested on: NCI-H358; experiment: Cytotoxicity against human NCI-H358 cells by MTT assay; assay type: functional, cell-based
[28] = tested on: HT-29; experiment: Cytotoxicity against human HT-29 cells by MTT assay; assay type: functional, cell-based

Q: For `COc1ccc(/C=C/C(=O)c2ccc(OC)c3c2OC(C)(C)C=C3)cc1OC(=O)c1ccc(Br)cc1`, which IC50 [1] is on record?
A: 420 nM

Q: What about the IC50 [2] of the same molecule?
A: 8.4 µM

Q: What about the IC50 [3] of the same molecule?
A: 1110 nM

Q: What about the IC50 [4] of the same molecule?
A: 680 nM

Q: With `COc1ccc(/C=C/C(=O)c2ccc(OC)c3c2OC(C)(C)C=C3)cc1OS(C)(=O)=O` as the molecule, how does the IC50 [1] read?
A: > 10000 nM

Q: What about the IC50 [2] of the same molecule?
A: > 10 µM

Q: What about the IC50 [3] of the same molecule?
A: 9240 nM

Q: And the IC50 [4]?
A: 9180 nM

Q: With `COc1ccc(/C=C/C(=O)c2ccc(OC)c3c2OC(C)(C)C=C3)cc1OC(=O)CCCc1ccc(N(CCCl)CCCl)cc1` as the molecule, how does the IC50 [1] read?
A: 9200 nM

Q: And the IC50 [2]?
A: > 10 µM

Q: And the IC50 [3]?
A: 470 nM

Q: What about the IC50 [4] of the same molecule?
A: 700 nM

Q: Which IC50 [1] does the source give for `COc1ccc(/C=C/C(=O)c2ccc(OC)c3c2OC(C)(C)C=C3)cc1OS(=O)(=O)c1ccc(C)cc1` here?
A: 2400 nM

Q: What about the IC50 [2] of the same molecule?
A: > 10 µM

Q: And the IC50 [3]?
A: 7850 nM

Q: And the IC50 [4]?
A: 3600 nM

Q: With `COc1ccc(/C=C/C(=O)c2ccc(OC)c3c2OC(C)(C)C=C3)cc1OCCN1CCCC1` as the molecule, how does the IC50 [1] read?
A: 3810 nM

Q: And the IC50 [2]?
A: 9.5 µM

Q: What about the IC50 [3] of the same molecule?
A: 3050 nM

Q: What about the IC50 [4] of the same molecule?
A: > 10000 nM

Q: With `CCCCC(=O)Oc1cc(/C=C/C(=O)c2ccc(OC)c3c2OC(C)(C)C=C3)ccc1OC` as the molecule, how does the IC50 [5] read?
A: 270 nM

Q: What about the Activity [6] of the same molecule?
A: Dose-dependent effect

Q: What about the IC50 [7] of the same molecule?
A: 100 nM

Q: And the IC50 [8]?
A: 5.45 µM

Q: And the IC50 [9]?
A: 250 nM

Q: And the IC50 [10]?
A: 300 nM

Q: What about the Activity [11] of the same molecule?
A: Active

Q: And the IC50 [1]?
A: 220 nM

Q: What about the Activity [12] of the same molecule?
A: Active

Q: What about the Activity [13] of the same molecule?
A: 69.18%

Q: And the IC50 [14]?
A: 5.92 µM

Q: And the IC50 [15]?
A: > 2000 nM

Q: What about the Activity [16] of the same molecule?
A: 53.47%

Q: And the IC50 [17]?
A: 170 nM

Q: And the Activity [18]?
A: Active

Q: What about the “Ratio IC50” value [19] of the same molecule?
A: 3

Q: And the IC50 [20]?
A: 18.1 µM

Q: And the IC50 [21]?
A: 330 nM

Q: What about the IC50 [22] of the same molecule?
A: 600 nM

Q: What about the IC50 [23] of the same molecule?
A: 100 nM

Q: And the IC50 [24]?
A: 210 nM

Q: And the IC50 [25]?
A: 120 nM

Q: And the IC50 [26]?
A: 2.3 µM

Q: What about the IC50 [27] of the same molecule?
A: 90 nM

Q: And the IC50 [2]?
A: > 10 µM

Q: What about the IC50 [3] of the same molecule?
A: 240 nM

Q: What about the IC50 [28] of the same molecule?
A: 190 nM

Q: What about the IC50 [4] of the same molecule?
A: 100 nM

Q: Which results are given for `COc1ccc(/C=C/C(=O)c2ccc(OC)c3c2OC(C)(C)C=C3)cc1OCC=C(C)C`?
A: IC50 [1]: > 10000 nM; IC50 [2]: > 10 µM; IC50 [3]: > 10000 nM; IC50 [4]: > 10000 nM

Q: Which IC50 [1] does the source give for `COc1ccc(/C=C/C(=O)c2ccc(OC)c3c2OC(C)(C)C=C3)cc1OC(=O)Cc1ccc(Cl)c(Cl)c1` here?
A: 700 nM

Q: What about the IC50 [2] of the same molecule?
A: > 10 µM

Q: And the IC50 [3]?
A: 430 nM

Q: What about the IC50 [4] of the same molecule?
A: 600 nM

Q: For `COc1cc2c(c(OC)c1OC)-c1ccc(OC)c(=O)cc1[C@@H](NC(C)=O)CC2` [COLCHICINE], which IC50 [5] is on record?
A: 120 nM

Q: What about the IC50 [7] of the same molecule?
A: 80 nM

Q: And the IC50 [8]?
A: 27 µM

Q: What about the IC50 [9] of the same molecule?
A: 290 nM

Q: What about the IC50 [10] of the same molecule?
A: 1720 nM

Q: What about the IC50 [14] of the same molecule?
A: > 20 µM

Q: And the IC50 [15]?
A: 1310 nM

Q: And the IC50 [17]?
A: 3120 nM

Q: And the IC50 [20]?
A: 80 µM

Q: What about the IC50 [21] of the same molecule?
A: 20 nM

Q: What about the IC50 [22] of the same molecule?
A: 170 nM

Q: And the IC50 [23]?
A: 90 nM

Q: What about the IC50 [24] of the same molecule?
A: 300 nM

Q: What about the IC50 [25] of the same molecule?
A: 40 nM

Q: What about the IC50 [26] of the same molecule?
A: 11.8 µM

Q: And the IC50 [27]?
A: 20 nM

Q: And the IC50 [28]?
A: 20 nM

Q: Which results are given for `COc1ccc(/C=C/C(=O)c2ccc(OC)c3c2OC(C)(C)C=C3)cc1OC(=O)c1ccco1`?
A: IC50 [1]: 680 nM; IC50 [2]: > 10 µM; IC50 [3]: 450 nM; IC50 [4]: 370 nM

Q: What does the source list for `COc1ccc(/C=C/C(=O)c2ccc(OC)c3c2OC(C)(C)C=C3)cc1OCCCN(C)C`?
A: IC50 [1]: 4100 nM; IC50 [2]: 8.6 µM; IC50 [3]: 2920 nM; IC50 [4]: 5550 nM

Q: With `COc1ccc(/C=C/C(=O)c2ccc(OC)c3c2OC(C)(C)C=C3)cc1OC(=O)C(C)C` as the molecule, how does the IC50 [1] read?
A: 310 nM

Q: And the IC50 [2]?
A: > 10 µM

Q: And the IC50 [3]?
A: 570 nM

Q: And the IC50 [4]?
A: 250 nM

Q: For `COc1ccc(/C=C/C(=O)c2ccc(OC)c3c2OC(C)(C)C=C3)cc1O`, which IC50 [1] is on record?
A: 800 nM

Q: What about the IC50 [2] of the same molecule?
A: > 10 µM

Q: What about the IC50 [3] of the same molecule?
A: 630 nM

Q: What about the IC50 [4] of the same molecule?
A: 450 nM
